This note sets out measurements from ChEMBL document CHEMBL3297674, “Structure-activity relationships of 2'-modified-4'-selenoarabinofuranosyl-pyrimidines as anticancer agents” (Eur J Med Chem, 2014).

One series deals with HCT-116. The series is described as follows: Cytotoxicity against human HCT116 cells by SRB assay. The series is classed as functional, cell-based. The procedure, abridged:
(§1)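 Cytotoxicity measured in human cancer cell lines (colon HCT116, lung A549, stomach SNU638, breast T47D, prostate PC-3, leukemia K562) by sulforhodamine B protein staining.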

The subject of a further series is A549. The series is described as follows: Cytotoxicity against human A549 cells by SRB assay. The series is classed as functional, cell-based. A digest of the protocol: as §1
The nature of series [1]: Cytotoxicity against human SNU638 cells by SRB assay. To be noted: SNU-638. It is filed as functional, cell-based. A digest of the protocol: as §1
The next series has as its system T47D. As to the kind of experiment: Cytotoxicity against human T47D cells by SRB assay. It is filed as functional, cell-based. A digest of the protocol:
as §1

Series [2] relates to PC-3. The series is described as follows: Cytotoxicity against human PC3 cells by SRB assay. The series is classed as functional, cell-based. A digest of the protocol: as §1
The test system of the next series is K562. The series is described as follows: Cytotoxicity against human K562 cells by SRB assay. The series is classed as functional, cell-based. A digest of the protocol:
as §1

Series [3] has as its system PC-3. The series is described as follows: Drug metabolism in human PC3 cells assessed as formation of mono, di, or triphosphate at 50 uM after 24 hrs by HPLC-MS analysis. The series is classed as ADME, cell-based. To be noted: pc-3, 24 h. The procedure, abridged:
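PC-3 cells seeded at 5×10^5 per 100 mm dish, grown 24 h, then exposed to 50 µM compound for 24 h. Cells washed with DPBS and extracted in methanol/chloroform with three liquid N₂ freeze–sonication cycles. Water/chloroform phase split at 22,000 g, 4 °C. Dried upper layer analysed by HILIC (ZIC-pHILIC, 10 mM ammonium carbonate/acetonitrile gradient, 35 °C) with ESI ion-trap MS.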

For `O=c1[nH]c(=O)n(C2[Se][C@H](CO)[C@@H](O)[C@@H]2O)cc1Cl` (stereo partly drawn), the IC50 (with HCT-116; in the series on A549; in series [1]; in the series on T47D; with PC-3 [2]; with K562) was above 100 µM throughout.
Regarding `O=c1[nH]c(=O)n(C2[Se][C@H](CO)[C@@H](O)[C@@H]2F)cc1Cl` (single isomer, unassigned; (+)), the IC50 in the series on HCT-116 was 80.2 µM; with A549 it was 82.1 µM; in series [1] it was 76.3 µM; in the series with T47D, 77.1 µM; in the series on PC-3 [2] it was above 100 µM; with K562, above 100 µM.
`[N-]=[N+]=N[C@@H]1C(n2ccc(N)nc2=O)[Se][C@H](CO)[C@H]1O` (single isomer, unassigned; (+)): the IC50 in the series on HCT-116 came to 78.3 µM; with A549 it was 80.1 µM; in series [1], 85.2 µM; with T47D, 78.4 µM; in the series with PC-3 [2], 75.1 µM; with K562, 62.3 µM.
As to `Cc1cn(C2[Se][C@H](CO)[C@@H](O)[C@@H]2O)c(=O)[nH]c1=O` (stereo partly drawn), the IC50 (in the series on HCT-116; in the series with A549; in series [1]; in the series with T47D; in the series on PC-3 [2]; with K562) was above 100 µM in each case.
For the molecule `[N-]=[N+]=N[C@@H]1C(n2ccc(=O)[nH]c2=O)[Se][C@H](CO)[C@H]1O` (stereo partly drawn), the half-maximal inhibitory concentration (IC50) (in the series with HCT-116; in the series with A549; in series [1]; with T47D; with PC-3 [2]; in the series on K562) was above 100 µM throughout.
On to `O=c1[nH]c(=O)n(C2[Se][C@H](CO)[C@@H](O)[C@@H]2O)cc1I` (stereo partly drawn), for which the 50% inhibitory concentration (IC50) (with HCT-116; in the series on A549; in series [1]; in the series with T47D; in the series with PC-3 [2]; in the series on K562) was above 100 µM each time.
As for `[N-]=[N+]=N[C@@H]1C(n2cc(I)c(=O)[nH]c2=O)[Se][C@H](CO)[C@H]1O` (stereo partly drawn), the half-maximal inhibitory concentration (IC50) (with HCT-116; with A549; in series [1]; with T47D; with PC-3 [2]; with K562) was above 100 µM each time.
`[N-]=[N+]=N[C@@H]1C(n2cc(Cl)c(=O)[nH]c2=O)[Se][C@H](CO)[C@H]1O` (stereo partly drawn): the IC50 (in the series with HCT-116; in the series with A549; in series [1]; with T47D; in the series on PC-3 [2]; in the series with K562) was above 100 µM each time.
For `[N-]=[N+]=N[C@@H]1C(n2cc(F)c(=O)[nH]c2=O)[Se][C@H](CO)[C@H]1O` (single isomer, unassigned; (+)), the IC50 (with HCT-116; in the series on A549; in series [1]; in the series with T47D; in the series on PC-3 [2]; in the series on K562) was above 100 µM each time.
Regarding `Nc1ccn(C2[Se][C@H](CO)[C@@H](O)[C@@H]2F)c(=O)n1` (stereo partly drawn), the IC50 with HCT-116 was found to be 1.1 µM; in the series on A549, 0.47 µM; in series [1] it was 0.14 µM; in the series with T47D, 0.79 µM; in the series with PC-3 [2] it was 0.58 µM; in the series on K562, 0.63 µM. Further, the Drug metabolism result with PC-3 [3] is “metabolite_notdetected”.
On to `[N-]=[N+]=N[C@@H]1C(n2cc(Br)c(=O)[nH]c2=O)[Se][C@H](CO)[C@H]1O` (single isomer, unassigned; (-)), for which the 50% inhibitory concentration (IC50) (in the series with HCT-116; in the series with A549; in series [1]; in the series on T47D; with PC-3 [2]; in the series with K562) was above 100 µM in each case.
As to `O=c1[nH]c(=O)n(C2[Se][C@H](CO)[C@@H](O)[C@@H]2F)cc1Br` (stereo partly drawn), the IC50 (with HCT-116; in the series with A549; in series [1]; in the series with T47D; in the series with PC-3 [2]; with K562) was above 100 µM each time.
For the molecule `O=c1ccn(C2[Se][C@H](CO)[C@@H](O)[C@@H]2F)c(=O)[nH]1` (single isomer, unassigned; (-)), the IC50 (in the series with HCT-116; in the series with A549; in series [1]; with T47D; in the series on PC-3 [2]; in the series with K562) was above 100 µM throughout.
For `O=c1[nH]c(=O)n(C2[Se][C@H](CO)[C@@H](O)[C@@H]2F)cc1I` (stereo partly drawn), the 50% inhibitory concentration (IC50) (in the series on HCT-116; in the series on A549; in series [1]; in the series with T47D; in the series with PC-3 [2]; with K562) was above 100 µM each time.
Turning to `Cc1cn(C2[Se][C@H](CO)[C@@H](O)[C@@H]2F)c(=O)[nH]c1=O` (stereo partly drawn), the IC50 in the series with HCT-116 was found to be 85.2 µM; with A549 it was 76.4 µM; in series [1], 77.2 µM; in the series on T47D, 65.3 µM; in the series on PC-3 [2], 88 µM; with K562, 76.3 µM.
Take `O=c1[nH]c(=O)n(C2[Se][C@H](CO)[C@@H](O)[C@@H]2F)cc1F` (stereo partly drawn): the half-maximal inhibitory concentration (IC50) was 40.1 µM in the series with HCT-116; 54.2 µM in the series with A549; 50.1 µM in series [1]; 51.1 µM in the series on T47D; 43.1 µM in the series with PC-3 [2]; 78.5 µM with K562.
Regarding `O=c1ccn(C2[Se][C@H](CO)[C@@H](O)[C@@H]2O)c(=O)[nH]1` (stereo partly drawn), the IC50 (in the series with HCT-116; in the series on A549; in series [1]; in the series with T47D; in the series on PC-3 [2]; in the series with K562) was above 100 µM each time.
For the molecule `Nc1ccn([C@@H]2O[C@H](CO)[C@@H](O)[C@@H]2O)c(=O)n1` [CYTARABINE], the IC50 in series [1] turned out to be 0.15 µM.
`O=c1[nH]c(=O)n(C2[Se][C@H](CO)[C@@H](O)[C@@H]2O)cc1F` (stereo partly drawn): the IC50 with HCT-116 was 56.8 µM; with A549 it was 55.2 µM; in series [1], 60.1 µM; in the series on T47D, 67.4 µM; in the series on PC-3 [2] it was 66.3 µM; in the series on K562, above 100 µM.
For `Nc1ccn(C2[Se][C@H](CO)[C@@H](O)[C@@H]2O)c(=O)n1` (stereo partly drawn), the IC50 with HCT-116 is 7.13 µM; with A549, 8.83 µM; in series [1] it was 4.72 µM; in the series on T47D, 8.91 µM; in the series on PC-3 [2], 4.54 µM; in the series with K562, 86.6 µM.
As to `Cc1cn(C2[Se][C@H](CO)[C@@H](O)[C@@H]2N=[N+]=[N-])c(=O)[nH]c1=O` (single isomer, unassigned; (+)), the half-inhibitory concentration (IC50) (in the series on HCT-116; in the series with A549; in series [1]; in the series with T47D; in the series with PC-3 [2]; in the series on K562) was above 100 µM throughout.
As for `O=c1[nH]c(=O)n(C2[Se][C@H](CO)[C@@H](O)[C@@H]2O)cc1Br` (stereo partly drawn), the 50% inhibitory concentration (IC50) (with HCT-116; in the series with A549; in series [1]; in the series with T47D; in the series with PC-3 [2]; with K562) was above 100 µM each time.
